Compound activity (PubChem BioAssay)
In the library only some 4.1% were active in any assay of this set; here they are far more common.
XBP1 UPR activ – activators of adaptive arm of unfolded protein response (XBP1); CHO-XBP1 luciferase reporter, IRE1-XBP1 UPR activation, luminescence; percent of tunicamycin response, DMSO as zero; activation, % at 20 µM; actives 0.33% (n = 330,000);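 active = versus positive control, 20 µM dose yields 30% or more activation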
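Material: CHO-XBP1 cells stably carrying IRE1-XBP1-driven luciferase reporter / Amount: 1000 cells per well / Compound: 20 µM, 1% DMSO / Times: 6 h treatment, 37 °C / Detection: luciferase luminescence / Measure: % activation of reporter signal versus tunicamycin and DMSO controls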
Mdm2-MdmX inh – disrupts the human Mdm2-MdmX interaction | SaOS-2 split-luciferase Mdm2/MdmX complementation, luminescence | O15151+Q00987 | actives 3% (n = 330,000) | inhibition, % at 8 µM;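 active = inhibition of at least 50% at 8 µM in the primary screen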
Target sequence (O15151 whole entry, looked up): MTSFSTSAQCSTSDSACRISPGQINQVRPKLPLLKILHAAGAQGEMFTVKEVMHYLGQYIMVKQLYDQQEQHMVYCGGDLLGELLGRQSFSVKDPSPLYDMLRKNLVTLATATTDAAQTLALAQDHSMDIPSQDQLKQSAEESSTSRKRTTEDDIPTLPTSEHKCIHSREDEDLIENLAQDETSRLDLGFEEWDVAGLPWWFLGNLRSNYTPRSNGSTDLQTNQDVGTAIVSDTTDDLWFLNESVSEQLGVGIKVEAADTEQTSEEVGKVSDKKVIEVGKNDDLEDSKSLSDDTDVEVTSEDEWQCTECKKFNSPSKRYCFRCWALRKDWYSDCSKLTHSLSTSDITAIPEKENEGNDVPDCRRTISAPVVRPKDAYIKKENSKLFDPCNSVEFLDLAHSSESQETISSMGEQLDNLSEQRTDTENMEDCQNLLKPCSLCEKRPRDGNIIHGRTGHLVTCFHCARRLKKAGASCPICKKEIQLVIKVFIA
Target sequence (Q00987 whole entry, looked up): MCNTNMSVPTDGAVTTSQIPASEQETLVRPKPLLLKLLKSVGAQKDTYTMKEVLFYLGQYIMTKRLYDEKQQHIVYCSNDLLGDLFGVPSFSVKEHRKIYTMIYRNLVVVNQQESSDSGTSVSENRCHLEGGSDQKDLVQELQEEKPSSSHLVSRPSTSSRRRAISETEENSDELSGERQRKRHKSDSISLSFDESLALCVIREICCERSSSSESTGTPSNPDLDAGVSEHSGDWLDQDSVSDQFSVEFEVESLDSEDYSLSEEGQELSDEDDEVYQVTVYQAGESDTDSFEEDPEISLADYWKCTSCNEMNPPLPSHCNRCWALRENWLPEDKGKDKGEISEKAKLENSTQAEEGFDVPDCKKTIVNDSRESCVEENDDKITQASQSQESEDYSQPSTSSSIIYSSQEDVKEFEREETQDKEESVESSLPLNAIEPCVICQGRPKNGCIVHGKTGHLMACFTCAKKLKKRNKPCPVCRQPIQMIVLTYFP
CHOP UPR activ – apoptotic UPR (CHOP) activation. activation, % at 10 µM. AID 449763. CHO-CHOP luciferase reporter, luminescence; percent of tunicamycin response over DMSO baseline. actives 0.34% (n = 330,000);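 active = at 10 µM dose, activation of 40% or more, normalized to positive control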
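measured by = luciferase luminescence | assay system = CHO-CHOP cells, stable luciferase reporter of PERK-eIF2a-CHOP signalling | amount = 500 reporter cells seeded per well | timing = 6 h compound exposure at 37 °C after overnight seeding | controls = positive tunicamycin 10 µg/mL, negative DMSO alone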
UBC13 polyUb – blocks human UBC13 polyubiquitin chain formation | TR-FRET | inhibition, % at 20 µM | actives 0.47% (n = 330,000); in the data active = inhibition above about 45%, passing the limit was not always enough
Apaf1 inhib – inhibitors of human Apaf-1 apoptosome; inhibition, % at 20 µM; reconstituted apoptosome caspase-3 activity, DEVD-Rh110 fluorescence; actives 0.71% (n = 330,000); AID 489030; active = inhibition of at least 40% at 20 µM
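Material: reconstituted apoptosome with Apaf-1, cytochrome c, caspase-9, procaspase-3, dATP. Technique: Rh110 fluorescence intensity. Buffer or medium: pH 7.5 Hepes buffer with CHAPS, BSA, DTT. Times: 30 min plus 50 min, RT.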
XBP1 UPR conf – confirmation of adaptive unfolded protein response (XBP1) activators; actives 63% (n = 1,000); shares compounds with XBP1 UPR activ; AID 485299; activation, % at 20 µM; CHO-XBP1 IRE1-XBP1 luciferase reporter, luminescence;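 active = reporter signal at least 30% of the positive control's activation in two or more of four replicate wells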
Mdm2 MdmX conf – confirmation of human Mdm2/MdmX interaction inhibitors; shares compounds with Mdm2-MdmX inh; Mdm2-MdmX binding, luminescent assay; inhibition, % at 8 µM; actives 55% (n = 10,000); AID 489028; in the data active = inhibition above about 40%
Full FLuc ctr – full-length luciferase inhibition in Mdm2/MdmX counter-screen; SaOS-2 full-length luciferase counterscreen, luminescence; inhibition, % at 8 µM; actives 77% (n = 6,200); shares compounds with Mdm2-MdmX inh;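 active = mean inhibition at 8 µM reaching about 37%, which flags the compound as non-specific, limit read from the data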;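 also: p53-null SaOS-2 cells with luciferase driven by a doxycycline-inducible promoter; compound on cells about two nights before reading with doxycycline added after day one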
Numbers stand for hits; . = inactive; / = no result given.

SMILES	XBP1 UPR activ	Mdm2-MdmX inh	CHOP UPR activ	UBC13 polyUb	Apaf1 inhib	XBP1 UPR conf	Mdm2 MdmX conf	Full FLuc ctr
O=[N+]([O-])c1cc(Oc2cccnc2)cc([N+](=O)[O-])c1	.	.	.	.	.	/	/	/
Cn1c(=O)[nH]c(=O)c2c1nc(N/N=C/C(Br)=C/c1ccccc1)n2CCO	.	.	.	.	.	/	/	/
CCCCNc1c(-c2ccc(-c3ccc(C(C)=O)cc3)c(OC)c2)nc2cc(C)ccn12	40	.	.	.	.	38	/	/
CCCNC(=O)c1ccc2nc(-c3ccccc3)c(-c3ccccc3)nc2c1	.	.	.	.	.	/	/	/
COc1cc2sc3ccc(C#CC4(O)CCCCC4)cc3c(=O)c2cc1OC	.	.	.	.	.	/	/	/
COc1ccc(N2CCN(Cc3nc(N)nc(Nc4ccc(C)c(Cl)c4)n3)CC2)cc1	33	.	.	.	.	62	/	/
O=C1NC(=O)C2(COC(c3ccccc3Cl)OC2)S1 (stereo unspecified)	.	.	.	.	.	/	/	/
COc1cccc(NC(=O)/C=C/c2ccco2)c1	.	.	.	.	.	/	/	/
CC(C)C[C@H](NC(=O)c1nc[nH]c1C(=O)N[C@@H](CC(C)C)C(=O)OC(C)(C)C)C(=O)OC(C)(C)C	44.9	80.1	.	.	.	.	.	/
CN(C)c1ccc(/C=N/NC(=O)c2ccc(NC(=O)c3ccccc3)cc2)cc1	189	57	.	.	.	83	.	/
COc1ccc(-c2sc3cc4c(cc3c2C#Cc2cncn2C)OCO4)cc1	.	.	.	.	.	/	/	/
COc1ccc(OC)c(-c2nnc3n2N=C(c2ccc(OC)c(OC)c2)CS3)c1	37.2	66.4	.	.	.	42.1	60.0	79.0
O=C(Nc1ccc(O)c2c(=O)cc(-c3cccc(Cl)c3)oc12)c1cccc(Cl)c1	73	81	.	.	.	70	.	/
Nc1nc(SCn2nnc3ccccc3c2=O)n[nH]1	.	.	.	.	.	/	/	/
Cc1cccc(C(=O)N2CCCC(N3CCN(c4ccccc4)CC3)C2)n1 (stereo unspecified)	.	.	.	.	.	/	/	/
COc1ccccc1-c1cn[nH]c1-c1ccc(OCc2ccc([N+](=O)[O-])cc2)cc1O	42	.	.	.	.	.	/	/
C=CCn1c(O)c(C2=c3ccccc3=NC2=O)sc1=Nc1ccc(O)cc1	33.5	78.2	.	.	.	32.3	.	/
O=C(/C=C/c1cc([N+](=O)[O-])ccc1OC(F)F)Nc1cccc([N+](=O)[O-])c1	102.4	74.6	.	.	.	27.8	.	/
O=[N+]([O-])c1ccc(N/N=C/c2ccc(OCc3cccc4ccccc34)cc2)nc1	74	.	.	.	.	34	/	/
O=c1[nH]c(CSc2ncnc3sc(-c4ccccc4)cc23)nc2ccccc12	86.7	87.2	.	.	.	142.0	.	/
CCC(=O)Nc1ccc(NC(=O)CSc2nc3cc4c(cc3cc2C)CCC4)cc1	50	.	.	.	.	40	/	/
COc1ccccc1/C=N/NC(=Nc1ccc(C)cc1)c1nc2ccccc2s1	.	.	.	.	.	/	/	/
Cc1noc(C)c1COC(=O)/C=C/c1ccccc1Cl	.	.	.	.	.	/	/	/
CCOC(=O)c1nnc(-c2ccc(C)cc2)nc1Sc1ccccc1Cl	33	54	.	.	.	48	.	/
COc1ccc(CCNC(=O)/C(C#N)=C2\N=C(NC(=O)c3ccco3)c3ccccc32)cc1	33.0	52.5	.	.	.	.	.	/
Cc1nn(-c2ccccc2)c2c1C(c1ccc(F)cc1F)C(C#N)=C(N)O2 (stereo unspecified)	.	.	.	.	.	/	/	/
